# Experimental data as given in ChEMBL document CHEMBL3244396, “Synthesis and antileukemic activity of 5-substituted 2,3-dihydro-6,7-bis(hydroxymethyl)-1H-pyrrolizine diesters” (J Med Chem, 1977).
# Columns and labels:
# [1] = Cytotoxicity against human 9KB cells treated as ethanol solution; format: functional; settings: read-out: ED50 (the source's name)
# In short: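 Compound applied as an ethanol solution; activity read out as ED50 under the general screening protocol.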
# L1210 [2] = experiment: Antileukemic activity against mouse L1210 cells allografted in male CDF1 mouse assessed as change in body weight at 100 mg/kg, ip administered daily for 9 days as Klucel suspension starting 24 hrs after tumor inoculation; format: functional; settings: route intraperitoneal
# In short: (§1)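 Ascitic fluid carrying L1210 cells was inoculated ip. Compound was given ip as a Klucel (hydroxypropylcellulose) suspension in nine daily doses, starting 24 h after inoculation. Body-weight difference (treated minus control) was recorded on day 5. Survival was scored as %T/C of mean survival time.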
# L1210 [3] = experiment: Antileukemic activity against mouse L1210 cells allografted in male CDF1 mouse assessed as change in body weight at 200 mg/kg, ip administered daily for 9 days as Klucel suspension starting 24 hrs after tumor inoculation; format: functional; settings: route intraperitoneal; in short: as §1
# L1210 [4] = experiment: Antileukemic activity against mouse L1210 cells allografted in female BDF1 mouse assessed as change in body weight at 12.5 mg/kg, ip administered daily for 9 days as Klucel suspension starting 24 hrs after tumor inoculation; format: functional; settings: route intraperitoneal; in short: as §1
# L1210 [5] = experiment: Antileukemic activity against mouse L1210 cells allografted in female BDF1 mouse assessed as change in body weight at 25 mg/kg, ip administered daily for 9 days as Klucel suspension starting 24 hrs after tumor inoculation; format: functional; settings: route intraperitoneal; in short: as §1
# L1210 [6] = experiment: Antileukemic activity against mouse L1210 cells allografted in female BDF1 mouse assessed as change in body weight at 50 mg/kg, ip administered daily for 9 days as Klucel suspension starting 24 hrs after tumor inoculation; format: functional; settings: route intraperitoneal; in short: as §1
# L1210 [7] = experiment: Antileukemic activity against mouse L1210 cells allografted in female BDF1 mouse assessed as host mean survival time at 50 mg/kg, ip administered daily for 9 days as Klucel suspension starting 24 hrs after tumor inoculation relative to control; format: functional; settings: route intraperitoneal
# In short: (§2)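 L1210 leukemia given as an ascitic fluid cell inoculum, ip, to mice of the strain and sex in each line. Test material was given ip for nine daily doses starting 24 h after inoculation, in a Klucel (hydroxypropylcellulose) suspension. Read-out is mean survival time as %T/C versus controls, with >125 taken as significant.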
# L1210 [8] = experiment: Antileukemic activity against mouse L1210 cells allografted in female BDF1 mouse assessed as host mean survival time at 25 mg/kg, ip administered daily for 9 days as Klucel suspension starting 24 hrs after tumor inoculation relative to control; format: functional; settings: route intraperitoneal; in short: as §2
# L1210 [9] = experiment: Antileukemic activity against mouse L1210 cells allografted in female BDF1 mouse assessed as host mean survival time at 12.5 mg/kg, ip administered daily for 9 days as Klucel suspension starting 24 hrs after tumor inoculation relative to control; format: functional; settings: route intraperitoneal; in short: as §2
# L1210 [10] = experiment: Antileukemic activity against mouse L1210 cells allografted in male CDF1 mouse assessed as host mean survival time at 200 mg/kg, ip administered daily for 9 days as Klucel suspension starting 24 hrs after tumor inoculation relative to control; format: functional; settings: route intraperitoneal; in short: as §2
# L1210 [11] = experiment: Antileukemic activity against mouse L1210 cells allografted in male CDF1 mouse assessed as host mean survival time at 100 mg/kg, ip administered daily for 9 days as Klucel suspension starting 24 hrs after tumor inoculation relative to control; format: functional; settings: route intraperitoneal; in short: as §2
# Mus musculus [12] = experiment: Toxicity in female BDF1 mouse allografted with mouse L1210 cells assessed as animal survival at 50 mg/kg, ip administered daily for 9 days as Klucel suspension starting 24 hrs after tumor inoculation measured on fifth day; format: organism-based; design: dose 50 mg/kg, route intraperitoneal; settings: in vivo
# In short: (§3)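 L1210 leukemia passaged as ascitic fluid and inoculated ip. Test agent given ip as a Klucel (hydroxypropylcellulose) suspension, nine daily doses starting 24 h after tumor inoculation. Acute toxicity read as toxicity-day survivors per group (out of 6), recorded on day 5. Animal weight difference T − C was also recorded. Follows NCI screening protocols.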
# Mus musculus [13] = experiment: Toxicity in female BDF1 mouse allografted with mouse L1210 cells assessed as animal survival at 25 mg/kg, ip administered daily for 9 days as Klucel suspension starting 24 hrs after tumor inoculation measured on fifth day; format: organism-based; design: dose 25 mg/kg, route intraperitoneal; settings: in vivo; in short: as §3
# Mus musculus [14] = experiment: Toxicity in female BDF1 mouse allografted with mouse L1210 cells assessed as animal survival at 12.5 mg/kg, ip administered daily for 9 days as Klucel suspension starting 24 hrs after tumor inoculation measured on fifth day; format: organism-based; design: dose 12.5 mg/kg, route intraperitoneal; settings: in vivo
# In short: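 Female BDF1 mice bearing ip ascitic L1210 inoculum got nine daily ip doses in a Klucel suspension, starting 24 h after tumor inoculation. Toxicity was scored as toxicity-day survivors out of the group, recorded on the fifth day. Animal weight difference (T − C) was also tabulated.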
# Mus musculus [15] = experiment: Toxicity in male CDF1 mouse allografted with mouse L1210 cells assessed as animal survival at 200 mg/kg, ip administered daily for 9 days as Klucel suspension starting 24 hrs after tumor inoculation measured on fifth day; format: organism-based; design: dose 200 mg/kg, route intraperitoneal; settings: in vivo; in short: as §3
# Mus musculus [16] = experiment: Toxicity in male CDF1 mouse allografted with mouse L1210 cells assessed as animal survival at 100 mg/kg, ip administered daily for 9 days as Klucel suspension starting 24 hrs after tumor inoculation measured on fifth day; format: organism-based; design: dose 100 mg/kg, route intraperitoneal; settings: in vivo; in short: as §3
# Mus musculus [17] = experiment: Toxicity in male CDF1 mouse allografted with mouse P388 cells assessed as animal survival at 12.5 mg/kg, ip administered daily for 9 days as Klucel suspension starting 24 hrs after tumor inoculation; format: organism-based; design: dose 12.5 mg/kg, route intraperitoneal; settings: in vivo
# In short: (§4)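 P-388 leukemia ascitic fluid inoculated ip. Compound given ip as a suspension in Klucel (hydroxypropylcellulose), once daily for nine doses beginning 24 h post-inoculation. Acute toxicity assessed as toxicity-day survivors per group. Survival was followed up to 30 days, with 30-day survival counted as "cure". Follows NCI screening protocols.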
# P388 [18] = experiment: Antitumor activity against mouse P388 cells allografted in male CDF1 mouse assessed as disease cures by measuring 30-days host survival at 100 mg/kg, ip administered daily for 9 days as Klucel suspension starting 24 hrs after tumor inoculation relative to control; format: functional; settings: route intraperitoneal
# In short: (§5)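 P388 leukemia given as an ascitic fluid cell inoculum, ip, to mice of the strain and sex in each line. Nine daily ip doses were given in a Klucel (hydroxypropylcellulose) suspension, starting 24 h after inoculation. Read-out is median survival time as %T/C, with >125 taken as significant; a "cure" means 30-day survival.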
# P388 [19] = experiment: Antitumor activity against mouse P388 cells allografted in male CDF1 mouse assessed as disease cures by measuring 30-days host survival at 50 mg/kg, ip administered daily for 9 days as Klucel suspension starting 24 hrs after tumor inoculation relative to control; format: functional; settings: route intraperitoneal; in short: as §5
# P388 [20] = experiment: Antitumor activity against mouse P388 cells allografted in male CDF1 mouse assessed as disease cures by measuring 30-days host survival at 25 mg/kg, ip administered daily for 9 days as Klucel suspension starting 24 hrs after tumor inoculation relative to control; format: functional; settings: route intraperitoneal; in short: as §5
# P388 [21] = experiment: Antitumor activity against mouse P388 cells allografted in male CDF1 mouse assessed as disease cures by measuring 30-days host survival at 12.5 mg/kg, ip administered daily for 9 days as Klucel suspension starting 24 hrs after tumor inoculation relative to control; format: functional; settings: route intraperitoneal; in short: as §5
# Mus musculus [22] = experiment: Toxicity in male CDF1 mouse allografted with mouse P388 cells assessed as animal survival at 50 mg/kg, ip administered daily for 9 days as Klucel suspension starting 24 hrs after tumor inoculation; format: organism-based; design: dose 50 mg/kg, route intraperitoneal; settings: in vivo; in short: as §4
# Mus musculus [23] = experiment: Toxicity in male CDF1 mouse allografted with mouse P388 cells assessed as animal survival at 25 mg/kg, ip administered daily for 9 days as Klucel suspension starting 24 hrs after tumor inoculation; format: organism-based; design: dose 25 mg/kg, route intraperitoneal; settings: in vivo; in short: as §4
# P388 [24] = experiment: Antitumor activity against mouse P388 cells allografted in male CDF1 mouse assessed as change in body weight at 25 mg/kg, ip administered daily for 9 days as Klucel suspension starting 24 hrs after tumor inoculation; format: functional; settings: route intraperitoneal
# In short: (§6)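 Ascitic fluid carrying P388 cells was inoculated ip. Compound was given ip in nine daily doses, starting 24 h after inoculation, in Klucel (hydroxypropylcellulose) suspension or in saline with Tween-80. Body-weight difference (treated minus control) was recorded on day 5. Survival was scored as %T/C of median survival time, and 30-day survival counted as cure.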
# P388 [25] = experiment: Antitumor activity against mouse P388 cells allografted in male CDF1 mouse assessed as change in body weight at 50 mg/kg, ip administered daily for 9 days as Klucel suspension starting 24 hrs after tumor inoculation; format: functional; settings: route intraperitoneal; in short: as §6
# P388 [26] = experiment: Antitumor activity against mouse P388 cells allografted in male CDF1 mouse assessed as change in body weight at 100 mg/kg, ip administered daily for 9 days as Klucel suspension starting 24 hrs after tumor inoculation; format: functional; settings: route intraperitoneal; in short: as §6
# P388 [27] = experiment: Antitumor activity against mouse P388 cells allografted in male CDF1 mouse assessed as change in body weight at 12.5 mg/kg, ip administered daily for 9 days as Klucel suspension starting 24 hrs after tumor inoculation; format: functional; settings: route intraperitoneal; in short: as §6
compound,measurement,setting,value
CNC(=O)OCc1c(COC(=O)NC)c(-c2ccc(Cl)c(Cl)c2)n2c1CCC2,EC50,[1],> 2.7 µg/mL
same,Activity,L1210 [2],-4.3 g
same,Activity,L1210 [3],-4.8 g
same,Activity,L1210 [4],-1.5 g
same,Activity,L1210 [5],-1.3 g
same,Activity,L1210 [6],-3 g
same,T/C,L1210 [7],124%
same,T/C,L1210 [8],109%
same,T/C,L1210 [9],106%
same,T/C,L1210 [10],63%
same,T/C,L1210 [11],74%
same,Activity,Mus musculus [12],Non-toxic
same,Activity,Mus musculus [13],Non-toxic
same,Activity,Mus musculus [14],Non-toxic
same,Activity,Mus musculus [15],Non-toxic
same,Activity,Mus musculus [16],Non-toxic
same,Activity,Mus musculus [17],Non-toxic
same,T/C,P388 [18],188%
same,T/C,P388 [19],155%
same,T/C,P388 [20],160%
same,T/C,P388 [21],153%
same,Activity,Mus musculus [22],Non-toxic
same,Activity,Mus musculus [23],Non-toxic
same,Activity,P388 [24],-0.4 g
same,Activity,P388 [25],-2.5 g
same,Activity,P388 [26],-1.9 g
same,Activity,P388 [27],1.6 g
